Experiment: Toxicity liver stage against HepG2, at 10uM
Format: cell-based
Set-up: test concentration 10 uM, cell line HepG2-A16-CD81EGFP
Conditions: human, HepG2-A16-CD81EGFP cells; read-out: INHIBITION
Method in brief: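 Uninfected HepG2-A16-CD81EGFP cells, 3 × 10^3 per well, 1536-well, plated on prespotted compound at 10 μM final, parasite-free screening media added to match infected plates; puromycin 10 μM positive, DMSO 0.5% negative; run in parallel with 48 h PbLuc assay at 37 °C, 5% CO2; viability by CellTiter-Glo luminescence, normalized to controls.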

| Structure (SMILES) | cytotoxicity at 10 µM |
| --- | --- |
| CC(C)N1CCc2ncn(C)c2C1C(=O)NCCN1CCCC1 (stereo not given) | -0.511% |
| NC(=O)c1cc2c(nc1-c1ccoc1)CCC2 | 0.562% |
| CCc1ncnc2c1CCN(C(=O)c1cccn1C)CC2 | -73.5% |
| Cc1ccsc1C(=O)N1CCN(Cc2cscn2)CC1 | -12% |
| CO[C@H]1CCN(S(=O)(=O)c2cn(C)cn2)[C@H]1Cc1cnn(C)c1 | 2.63% |
| Cn1ccc(CN2CCC(CCc3ccc(O)cc3)CC2)cc1=O | 1.2% |
| CC(C)n1nc(CNc2ncccn2)c2c1CN(C)CC2 | -142% |
| O=C(O)c1cc2c(c(S(=O)(=O)N(CCCO)c3ccccc3)c1)CCC2 | 6.58% |
| COc1ccc(Cl)cc1NCC(=O)N(Cc1ccccn1)C1CC1 | 8.13% |
| NC(=O)CCN1CCc2onc(-c3ccccc3F)c2C1 | 5.21% |
| NC(=O)N1CCCC1COC(=O)c1ccc(F)cc1Br (stereo not given) | 0.616% |
| Cc1cc(C)c2nc(CN(C)C(C)c3ccncn3)cc(O)c2c1 (stereo not given) | 4.11% |
| Cc1ncsc1CNC(=O)N1CCN(Cc2ccccc2)C[C@H]1C | -125% |
| CCCS(=O)(=O)N1CCC2(CCC(=O)N(CCc3cccnc3)C2)CC1 | -4.92% |
| CCc1cnc2c(c1Nc1ccc3c(c1)OCO3)c(=O)n(C)c(=O)n2C | 9.06% |
| CN(Cc1nc(N2CCCC2)ncc1-c1ccncc1)C(=O)C(C)(C)C | 6.58% |
| Cc1ncsc1CCC(=O)N1CCCC1c1cccnc1 (stereo not given) | 13.4% |
| c1cncc(CN2CCOC(c3ncn4c(C5CC5)cccc34)C2)c1 (stereo not given) | 1.79% |
| O=C1CCCN1Cc1ncn2c1CN(C(=O)N1CCCC1)CCC2 | -2.36% |
| Cc1nnc(NC(=O)CN2CCCC2c2noc(C3CC3)n2)s1 (stereo not given) | 5.22% |
| CN1C(=O)C2(CCCN(C(=O)c3cccnc3O)C2)c2ccccc21 (stereo not given) | -5.21% |
| CCC(C)N(CCOC)Cc1nc2c(cnn2C)c(=O)[nH]1 (stereo not given) | -12.4% |

| Structure (SMILES) | cytotoxicity at 10 µM |
| --- | --- |
| CC(C)OC(=O)N1CCC(c2nnc(Cn3ccnc3)n2C)CC1 | -120% |
| Cc1ncncc1C(=O)NCCn1nc2ccccn2c1=O | -6.89% |
| COCCn1ccc(NC(=O)Nc2ccncc2)n1 | 4.49% |
| CC1CCN(C(=O)Cn2cc(I)cn2)CC1 | 2.19% |
| CC(=O)N1CCCN(C(=O)CCc2c(C)nc3ccnn3c2C)CC1 | -3.12% |
| CC(C)S(=O)(=O)NC(=O)c1cc(-c2cccc(Cl)c2)no1 | 10% |
| O=C(Cn1cccn1)NCC1(c2ccccc2)CC1 | 3.13% |
| Cc1nn(C)c(C)c1CCC(=O)N1CCN(CCn2cncn2)CC1 | 2.33% |
| CCN1CCC(NC(=O)CN2CCCCC2Cn2cc(C)cn2)CC1 (stereo not given) | 0.144% |
| Cc1ccc(CC(=O)N2Cc3nccn3CC(CN(C)C)C2)cc1 (stereo not given) | -9.58% |
| NCC1(CN2CCOCC2)CCCCC1 | 3.23% |
| CN(C)C(CNCc1nc(-c2ccsc2)no1)c1ccsc1 (stereo not given) | -1.63% |
| CN1CCCN(CC(CC(=O)Nc2ccc(Cl)cc2)C(=O)O)CC1 (stereo not given) | -5.4% |
| N#CC1CCCN(C(=O)Cn2ncc(N3CCCC3)cc2=O)C1 (stereo not given) | -6.36% |
| CCOC(=O)CN1CC(c2nc(-c3ccsc3)no2)C1 | -12.3% |
| CCCS(=O)(=O)N1C[C@@H]2C[C@H](C(=O)N(C)C)[C@H](C1)O2 | -74% |
| CN(C)c1ccc(NC(=O)NCc2ccccn2)cn1 | -3.34% |
| CN1CCN(c2ccc(Cl)cc2NC(=O)c2ccco2)CC1 | -2.14% |
| CC(NC(=O)CCc1nc(C(C)(C)C)no1)c1nnc2n1CCC2 (stereo not given) | 12% |
| COc1cccc(COCC(=O)N2CCCC2Cn2cccn2)c1 (stereo not given) | -0.153% |
| c1ccc(-c2cccc(-c3ccn(CCN4CCCCC4)n3)c2)nc1 | -4.73% |
| O=C(NCc1cc2n(n1)CCCNC2)C1(c2ccccc2)CCCCC1 | -10.6% |

| Structure (SMILES) | cytotoxicity at 10 µM |
| --- | --- |
| O=S(=O)(CCCN1CCCC(Cn2cncn2)C1)c1ccccc1 (stereo not given) | -11.7% |
| CS(=O)(=O)N1C[C@H]2CCC[C@@]2(COCC2CCOCC2)C1 | -0.173% |
| CC(=O)Nc1ccc(CN2CCc3[nH]cnc3C2c2nccn2C)cc1 (stereo not given) | -182% |
| COCC(=O)NCc1ccc(-c2ccccc2C(=O)O)cn1 | -1.53% |
| O=c1cc(CN2C[C@@H]3CC[C@H]2CN(Cc2ccccc2)C3)[nH]c(=O)[nH]1 | 8.89% |
| CN(CCc1ccccn1)C(=O)CCC1CCCN(S(C)(=O)=O)C1 (stereo not given) | 4.77% |
| CC(=O)N1CCc2ncc(CNC(=O)C3CCC3)n2CC1 | 7.48% |
| CN(C)CC1(O)CCCN(C(=O)CCc2nc3cccnc3n2C)C1 (stereo not given) | 0.0448% |
| CNC(=O)[C@H]1C[C@@H]2CN(C(=O)c3occc3C)C[C@@H]2N1S(C)(=O)=O | -2.95% |
| O=C1CCC2(CCNCC2)CN1CCCNc1cccnc1 | -6.46% |
| COc1ccc(C(=O)NC2CC2)c(OC)c1 | -3.51% |
| CNc1nc(N2CCN(C)C(CCO)C2)nc2c1CCC2 (stereo not given) | 2.66% |
| CCOc1ncccc1NC(=O)NCC(O)c1ccccc1OC (stereo not given) | -8.36% |
| CN(C)CCN(C(=O)Cc1ccc2c(c1)OCCO2)C1CCN(C)CC1 | 2.16% |
| CCc1nnc2n1CC(CNCc1nc(C)c(C)o1)CC2 (stereo not given) | -16% |
| O=C(NC[C@]12COC[C@H]1CN(CC1CCOCC1)C2)c1ccccc1 | -5.15% |
| CCN1CC2(CC1=O)CN(C(=O)c1ccoc1)CCN(C(=O)N(C)C)C2 (stereo not given) | 4.26% |
| O=C(NCCCn1cncn1)NCC(c1ccccc1)N1CCCC1 (stereo not given) | -3.99% |
| Cc1nc(NC(=O)OC(C)(C)C)sc1C#N | -10% |
| O=C(CCn1nnc2ccccc2c1=O)N(CC1CCOC1)C1CC1 (stereo not given) | -8.5% |
| Cc1nn(-c2ccc(C(=O)O)cc2)c2c1C(C(C)C)SCC(=O)N2 (stereo not given) | -3.58% |
| C[C@H](NC(=O)N1CCN(c2ccc(Cl)cc2)CC1)C(=O)N1CCSCC1 | -6.3% |

| Structure (SMILES) | cytotoxicity at 10 µM |
| --- | --- |
| Cc1ccc(C)n1-c1ccc(C(=O)NCCNc2ncccn2)cc1 | -1.25% |
| Cc1nc(C)n(Cc2cccc(NC(=O)N(C)CCC(C)O)c2)n1 (stereo not given) | -6.64% |
| Cn1c(CN2CCCCC2)nnc1C1CCCN(C(=O)CCC(N)=O)C1 (stereo not given) | 3.94% |
| O=C(Cc1ccco1)N1C[C@H]2CCC[C@@]2(COCc2cccnc2)C1 | -115% |
| Cc1nc(CN2CCN(C)C(=O)C23CCN(C(C)C)CC3)cs1 | 2.33% |
| Cc1cc(N2CCC3(CCC(=O)N(CC4CC4)C3)CC2)ncn1 | -7.8% |
| O=C(COC1CCCC1)NC(C(=O)Nc1cc[nH]n1)c1ccccc1 (stereo not given) | -10.7% |
| CC(C)CS(=O)(=O)CC(=O)NC(C)c1nnc2n1CCC2 (stereo not given) | -19.1% |
| O=C(O)[C@@H]1CN(C(=O)c2ccc(Cl)cc2)C[C@H]1c1cccc(F)c1 | -132% |
| CN(C)CCCNC(=O)c1ccc(N(C)S(C)(=O)=O)cc1Cl | -6.3% |
| COc1ccc(C(C)NC(=O)Nc2nnc(C)s2)cc1OC (stereo not given) | 9.67% |
| CCc1n[nH]c(NC(=O)c2ccc(Cl)cn2)c1Br | -5.37% |
| CS(=O)(=O)N1C[C@@H]2COC[C@@H](CC(=O)N3CCCO3)[C@@H]2C1 | 11.1% |
| CCC(CO)NC(=O)c1cc(COc2ccc(OC)cc2Cl)[nH]n1 (stereo not given) | 2.2% |
| CCC(C)N(Cc1cccnc1)Cc1cc2c(cc1OC)OCO2 (stereo not given) | 3.17% |
| CS(=O)(=O)N1CCOCC2(CN(Cc3nccs3)CCO2)C1 (stereo not given) | 7.49% |
| Cc1ccoc1CNCc1nnc2n1CC(C(F)(F)F)CC2 (stereo not given) | 14.3% |
| CN(C)CCO[C@H]1CN(C(=O)c2cscn2)[C@@H]2COC[C@H]12 | 1.43% |
| CN(Cc1ccc(-n2cccn2)cc1)Cc1ncc[nH]1 | 1.79% |
| CN(C)CC(=O)N1CCc2sc(C(=O)N3CCN(C)CC3)cc21 | -104% |
| O=C(N[C@@H]1CN(Cc2cccc3[nH]ccc23)C[C@H]1O)c1cscn1 | -2.86% |
| CC(C)c1nc(CC(=O)N2CCN(C)CC2c2ccccc2)cs1 (stereo not given) | -12.6% |

| Structure (SMILES) | cytotoxicity at 10 µM |
| --- | --- |
| COc1ccc2c(c1)C1(CCN(Cc3nccs3)CC1)N(C)CC2 | -148% |
| CC(C)NC(=O)[C@H]1C[C@@H]2[C@@H](C1)OCCN2Cc1cccnc1 | 2.39% |
| CCOCCN1CCN(Cc2cccc(C(=O)N(C)C)c2)CC1 | -13.5% |
| CCc1nnc2n1CCN(Cc1csc(-c3ccc(C)o3)n1)C2 | -1.5% |
| CN1CCC(N(Cc2ccncc2)Cc2nc3c(s2)CCCC3)CC1 | -2.56% |
| Cn1nc(COCC2CC2)c2c1CCN(Cc1cccs1)C2 | -101% |
| Cc1nn(C)c2c(=O)n(Cc3ccccc3)nnc12 | 5.53% |
| CC(C)c1nc(C2CCCN2CCS(=O)(=O)c2ccccc2)no1 (stereo not given) | -5.28% |
| Cc1ccn(-c2ccnc(N3CCC(N4CCCCC4)CC3)n2)n1 | 4.54% |
| c1snnc1CN1C[C@H]2CCC[C@@H](CN3CCOCC3)[C@H]2C1 | -116% |
| COc1ccc(OC)c(CN(C)c2nc3c(cnn3C)c(=O)[nH]2)c1 | 59.5% |
| CCn1ccnc1CN(C)Cc1nc(Cc2ccccc2F)no1 | 0.686% |
| CCc1nc(CN2CCCN(C(=O)c3cn[nH]c3C)CC2)cs1 | -2.97% |
| O=C(c1cnccn1)N1CCN(Cc2csc(-c3ccccc3)n2)CC1 | -3.32% |
| CCN1C[C@@H]2[C@@H](OC)CCN(S(=O)(=O)c3ccccc3)[C@@H]2C1 | -2.7% |
| CCOCCCNC(=O)c1ccccc1S(C)(=O)=O | -1.58% |
| Cc1cccc(CN2CCN(C(=O)c3cccnc3O)CC2)c1 | 1.73% |
| CC(=O)N1CCC(c2nccnc2Nc2cnccn2)CC1 | 4.51% |
| Cc1ccc(-c2n[nH]cc2CNCC2CCN(CC(C)O)CC2)cc1 (stereo not given) | -16.6% |
| CN(Cc1cc(F)ccc1F)CC(C)(CO)CO | -5.38% |
| CC(C)N1CCc2c(c(COc3cncnc3)nn2CC2CC2)C1 | 1.7% |
| Cn1nc(C(=O)NC2CCCCC2)cc1NC(=O)C1CC1 | -3.97% |

Reference: ChEMBL document CHEMBL4513216, “Probing the Open Global Health Chemical Diversity Library for Multistage-Active Starting Points for Next-Generation Antimalarials” (ACS Infect Dis, 2020)
